NPY Y1 blocker – blocks the human neuropeptide Y Y1 receptor; P25929; inhibition, % at 3.6 µM; 1% of 200,000 active; HEK293-CNG Y1 cells, membrane potential fluorescence; NPY at EC95, then isoproterenol;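 active = inhibition above the campaign mean inhibition of all tested compounds plus 3 SD, cut at about 20% in these data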;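 also: 0% = DMSO wells given NPY plus isoproterenol and 100% = isoproterenol alone without NPY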
Target sequence (P25929 whole entry, looked up): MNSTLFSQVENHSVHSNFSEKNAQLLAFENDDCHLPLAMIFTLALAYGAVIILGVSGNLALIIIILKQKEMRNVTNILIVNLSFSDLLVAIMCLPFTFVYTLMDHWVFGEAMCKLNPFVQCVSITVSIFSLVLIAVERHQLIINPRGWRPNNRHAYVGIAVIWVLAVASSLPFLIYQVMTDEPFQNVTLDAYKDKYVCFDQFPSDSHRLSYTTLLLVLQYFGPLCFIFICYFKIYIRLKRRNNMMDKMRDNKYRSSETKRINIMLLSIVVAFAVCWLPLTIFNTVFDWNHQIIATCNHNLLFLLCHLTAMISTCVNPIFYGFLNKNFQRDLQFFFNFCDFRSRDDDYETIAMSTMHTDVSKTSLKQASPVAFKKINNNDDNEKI
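material = HEK293 cells with Y1 receptor plus CNG channel | also added = NPY 25 nM then isoproterenol 1 µM plus Ro 20-1724 25 µM | schedule = dye 3 h, compound 60 min room temperature, stimulation 45 min | measured by = membrane potential fluorescence | benchmarks = high control isoproterenol alone, low control NPY with isoproterenol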
NPY Y2 blocker – antagonists of human neuropeptide Y receptor Y2. P49146. NPY-Y2 expressing cells, antagonist mode. inhibition, % at 2.7 µM. 0.99% of 140,000 active; in the data active = inhibition above about 17%;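 also: 0% = vehicle with agonist challenge and 100% = reference antagonist with challenge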
Target sequence (P49146 whole entry, looked up): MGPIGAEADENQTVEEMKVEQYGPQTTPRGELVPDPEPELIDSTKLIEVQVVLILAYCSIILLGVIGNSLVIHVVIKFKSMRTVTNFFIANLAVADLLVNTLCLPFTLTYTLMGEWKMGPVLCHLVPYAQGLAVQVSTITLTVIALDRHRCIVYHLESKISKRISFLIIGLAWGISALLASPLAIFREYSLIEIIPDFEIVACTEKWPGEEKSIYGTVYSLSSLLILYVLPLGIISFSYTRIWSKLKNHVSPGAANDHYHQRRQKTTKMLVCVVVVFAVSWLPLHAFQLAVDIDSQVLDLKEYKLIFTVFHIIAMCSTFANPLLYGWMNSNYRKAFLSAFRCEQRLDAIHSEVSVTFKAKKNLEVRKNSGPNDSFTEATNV
NPY-Y1 PAM-ag – potentiators or agonists of human neuropeptide Y receptor Y1; NPY-Y1 expressing cells, potentiator/agonist activation; P25929; 0.37% of 220,000 active; AID 1304; activation, % at 3.6 µM; in the data active = activation above about 33%, passing the limit was not always enough;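 also: cells stimulated with NPY at EC10 then isoproterenol at EC100; 0% = low agonist plus stimulus and 100% = saturating agonist plus stimulus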
NPY-Y2 PAM-ag – human NPY-Y2 potentiation or agonism, primary screen; cells expressing NPY-Y2, potentiator/agonist read-out; activation, % at 3.6 µM; 0.45% of 220,000 active; AID 1359; in the data active = activation above about 27%;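 also: cells stimulated with NPY near EC25 plus isoproterenol at EC100; 0% = vehicle plus submaximal agonist and 100% = vehicle plus saturating agonist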
NPY-Y2 pot conf – confirmation of human NPY-Y2 receptor potentiators or agonists | cell-based NPY-Y2 potentiator/agonist assay | 20% of 450 active | shares compounds with NPY-Y2 PAM-ag | activation, % at 3.6 µM; in the data active = activation above about 33%
NPY-Y1 potentiator – potentiates or activates NPY-Y1, counter-screen for NPY-Y2 hits. shares compounds with NPY-Y2 PAM-ag. Y1 HEK293-CNG cells, membrane potential fluorescence. activation, % at 3.6 µM. 20% of 450 active; in the data active = activation above about 45%;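 also: cells stimulated with submaximal NPY then isoproterenol with phosphodiesterase inhibitor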
NPY-Y1 agonist 2 – human NPY-Y1 agonism as NPY-Y2 potentiator counter-screen. shares compounds with NPY-Y2 PAM-ag. HEK293 Y1-CNGC, membrane potential fluorescence. activation, % at 3.6 µM. 37% of 450 active. AID 1702;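 active = activation above the mean of DMSO-only control wells plus 3 SD, cut at about 18% in these data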;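 also: cells stimulated with 1 µM isoproterenol plus the PDE inhibitor Ro 20-1724; 0% = isoproterenol with DMSO and no NPY and 100% = 40 nM NPY; Y1 agonists lower the membrane potential dye signal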
CNGC inh – blocks CNG channel activity, counter-screen for NPY-Y2 potentiators | shares compounds with NPY-Y2 PAM-ag | HEK293-CNG parental, isoproterenol cAMP, membrane potential fluorescence | inhibition, % at 3.6 µM | 32% of 450 active;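 active = inhibition above the control-well mean plus 3 SD of those wells, cut at about 22% in these data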;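 also: 0% = DMSO with isoproterenol and 100% = DMSO without isoproterenol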
NPY-Y2 ag 2 – NPY-Y2 agonism, counter-screen for Y2 potentiators; 56% of 450 active; shares compounds with NPY-Y2 PAM-ag; AID 1710; HEK293 Y2/CNGC cells, membrane potential fluorescence, agonist mode; activation, % at 3.6 µM;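 active = activation above the mean of solvent-only control wells plus 3 SD, cut at about 10% in these data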;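 also: cells stimulated by isoproterenol with no NPY added so direct agonism is tested; 0% = DMSO with isoproterenol alone and 100% = NPY at EC100 plus isoproterenol; agonism lowers probe fluorescence through less cAMP and CNG channel opening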
* = called active by the depositor; / = not tested or not shown. Only some compounds are listed: those with a hit (about 1.8% of all), similar ones and a draw of the others.

SMILES | NPY Y1 blocker | NPY Y2 blocker | NPY-Y1 PAM-ag | NPY-Y2 PAM-ag | NPY-Y2 pot conf | NPY-Y1 potentiator | NPY-Y1 agonist 2 | CNGC inh | NPY-Y2 ag 2
COC(=O)c1[nH]c2c(c1C)C(=O)CC(c1ccccc1)C2 (stereo unspecified) | 1 | 3 | -5 | -23 | / | / | / | / | /
O=C(O)CSc1c[nH]c2ccccc12 | 13 | 10 | -7 | -14 | / | / | / | / | /
O=C1c2cccc3cccc(c23)C(=O)N1CC1CCN(CC(O)COCc2ccc3c(c2)OCO3)CC1 (stereo unspecified) | -4 | 6 | 7 | 50* | 75* | 90* | 21* | 18 | 65*
CCN(CC)CC(O)Cn1c2ccccc2c2ccccc21 (stereo unspecified) | -4 | 5 | 43 | 38* | 38* | 32 | 29* | -2 | 41*
Cc1cc(C)n(-c2ncc3c(n2)N(CCO)CCOC3=O)n1 | / | / | 27 | 73* | -3 | 4 | 1 | 0 | 1
Cn1c(=O)c2c(nc(N/N=C/c3ccc(OC(=O)c4ccco4)cc3)n2Cc2ccccc2)n(C)c1=O | 5 | 1 | 20 | 3 | / | / | / | / | /
COCCNC(=O)C(c1cccs1)N(Cc1ccccc1)C(=O)Cn1nnc2ccccc21 (stereo unspecified) | 5 | 0 | 1 | -12 | / | / | / | / | /
CC(/C=N/NC(=O)CNc1n[nH]c(=O)[nH]c1=O)c1ccccc1 (stereo unspecified) | / | / | -16 | -21 | / | / | / | / | /
O=C(NCCc1cccc(Cl)c1)c1ccc(Cl)c([N+](=O)[O-])c1 | 4 | 4 | 27 | 35* | 20 | 32 | 22* | 27* | 26*
Cc1cc(C)nc(N2CCCC(C(=O)Nc3ccc4c(c3)OCO4)C2)n1 (stereo unspecified) | 10 | 3 | -15 | -21 | / | / | / | / | /
Cc1ccc(NC(=O)Nc2cccc([N+](=O)[O-])c2)cc1F | -3 | -3 | 31 | 32* | 21 | 24 | 15 | 18 | 17*
CC(=O)C(=Nc1ccc(Cl)cc1Cl)NNc1cccc(Cl)c1 | -7 | -9 | 39 | 33* | 16 | 8 | 7 | 9 | 28*
Cc1ccc(-n2nc(C(=O)O)c(O)cc2=O)cc1 | 2 | / | 6 | 2 | / | / | / | / | /
COC(=O)c1ccc(C(=O)OC)c(=O)[nH]1 | / | / | 4 | -4 | / | / | / | / | /
O=C1CC2c3ccccc3C1C1C(=O)N(CCO)C(=O)C21 (stereo unspecified) | 0 | / | 7 | 5 | / | / | / | / | /
Fc1ccc(Nc2c(-c3ccco3)nc3ccccn23)cc1 | 7 | 6 | -1 | 32* | 30 | 31 | 18* | 17 | 22*
Cc1cc(C)c2sc(N(CCCN(C)C)C(=O)c3ccc(Br)s3)nc2c1 | 15 | / | 15 | 37* | 74* | 88* | 67* | 75* | 81*
O=C(CN1CCN(Cc2ccc(Cl)cc2)CC1)N/N=C/c1cccc(F)c1 | / | / | 16 | 99* | -6 | -6 | -14 | 3 | 1
O=C(NCC1CCCO1)C(c1ccc(F)cc1)N(Cc1ccc2c(c1)OCO2)C(=O)c1ccc(CN2CCOCC2)o1 (stereo unspecified) | 3 | / | 9 | -2 | / | / | / | / | /
COc1ccccc1NC(=O)CSc1nc(N)cc(N)n1 | 2 | 0 | -3 | 19 | / | / | / | / | /
CCCCNCc1cc(Cl)c(OCCC)c(OCC)c1 | 5 | 1 | -18 | 0 | / | / | / | / | /
Cc1ccc(C)c(Nc2nc(N)c3ccccc3n2)c1 | 0 | / | 21 | 36* | 64* | 82* | 44* | 58* | 55*
Cc1nn(Cc2ccccc2Cl)c(C)c1C(=O)N1CCN(c2ccccc2)CC1 | 12 | 6 | 7 | 116* | 1 | -3 | -3 | -5 | 6
O=C(c1cc(COc2c(F)cccc2F)on1)N1CCC(c2ccncc2)CC1 | -7 | / | -11 | 36* | 1 | -38 | -14 | -7 | 4
COc1ccc2c(c1)cc(C(=O)O)n2C | 3 | 4 | -8 | -1 | / | / | / | / | /
SMILES | NPY Y1 blocker | NPY Y2 blocker | NPY-Y1 PAM-ag | NPY-Y2 PAM-ag | NPY-Y2 pot conf | NPY-Y1 potentiator | NPY-Y1 agonist 2 | CNGC inh | NPY-Y2 ag 2
O=C(/C=C/c1ccc([N+](=O)[O-])cc1)NCCc1ccc(F)cc1 | 2 | / | 9 | 46* | 0 | -2 | -5 | -1 | 9
N#Cc1c(Cl)nsc1NN | 1 | / | 22 | 31* | 17 | 27 | 27* | 15 | 30*
Oc1ccccc1N=Nc1nc(-c2ccccc2)c(-c2ccccc2)[nH]1 | -2 | -9 | 48 | 45* | 57* | 69* | 64* | 61* | 63*
Cc1nnc(NC(=O)C2CCN(S(=O)(=O)c3ccc(Cl)cc3)CC2)s1 | 5 | / | -8 | -1 | / | / | / | / | /
CCc1ccc(/C(C)=N\Nc2ccc([N+](=O)[O-])cc2)cc1 | -6 | -4 | 37 | 39* | 20 | 27 | 24* | 30* | 30*
CCC(C)(C)NC(=O)C(c1cccn1C)N(Cc1ccccc1)C(=O)Cn1nnc2ccccc21 (stereo unspecified) | 14 | 12 | -77 | 61* | -129 | -200 | -131 | -127 | -103
CCN(CC)c1nc(-c2ccccn2)nc(-c2ccccc2)c1C#N | 4 | / | 7 | 0 | / | / | / | / | /
Oc1ccc(O)c(Cc2nc3ccccc3s2)c1 | -2 | / | 27 | 29* | 6 | 12 | 8 | 11 | 5
CCOC(=O)C1CCCN(/C=C2\SC(=S)N(CC)C2=O)C1 (stereo unspecified) | / | / | -9 | 19 | / | / | / | / | /
COc1ccc(N2CCN(/C(=N\S(=O)(=O)c3ccccc3)Nc3nc(C)cc(C)n3)CC2)cc1 | 3 | 3 | -20 | -15 | / | / | / | / | /
Cc1ccc(Cl)cc1NC(=O)c1cc2ccccc2cc1O | / | / | 37 | 45* | 8 | 15 | -5 | 20 | 19*
CCN(C(=O)CC(C)C)c1nnc(Cn2nnc3ccccc32)s1 | -5 | / | -5 | -4 | / | / | / | / | /
O=C(NCc1ccccc1Cl)NCc1ccccc1Cl | / | / | 12 | 99* | -6 | -7 | -17 | -4 | 5
Cc1cc(C)n(-c2ccc(C(=O)Nc3ccc(S(=O)(=O)NCc4ccco4)cc3)cc2)n1 | -2 | 1 | 6 | 38* | -2 | -41 | -26 | -6 | -9
COc1ccc(NC(=O)c2cc(S(=O)(=O)N3CCCC3)oc2C)cc1 | / | / | 10 | 8 | / | / | / | / | /
O=C(COC(=O)CCc1nc2ccccc2c(=O)[nH]1)NCc1ccc(F)cc1 | / | / | -17 | 102* | -3 | -4 | -13 | -2 | -6
O=C(CC1C(=O)NCCN1C(=O)Nc1ccc(Cl)cc1)Nc1ccc(F)cc1 (stereo unspecified) | -6 | / | 34 | 29* | 55* | 75* | 58* | 57* | 50*
Nc1ccccc1NC1CCCCC1 | -3 | / | 33 | 36* | 21 | 34 | 17 | 26* | 24*
